GSTO1 counter = inhibitors of recombinant GSTO1, primary screen, counter-screen for RBBP9 inhibitor project, biochemical, fluorescence polarization; Glutathione S-transferase omega-1 (Homo sapiens), P78417; activity-based probe fluorescence polarization; inhibition, % at 5.96 µM; hit rate 1.1% among 300,000; AID 1974, 2009;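 active means inhibition above the campaign mean inhibition plus 3 SD, cut at about 35% in these data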;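 further: 0% = GSTO1-1 with DMSO and 100% = wells lacking GSTO1-1 enzyme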
TDP2 absorb = human TDP2 enzyme inhibitors, primary screen, biochemical, epi absorbance, recombinant enzyme. Tyrosyl-DNA phosphodiesterase 2 (Homo sapiens), O95551. hit rate 0.34% among 370,000. AID 720702, 2013. T5PNP hydrolysis, p-nitrophenol absorbance 415 nm. inhibition, % at 12.8 µM;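 active means inhibition above the mean of all tested compounds plus 3 SD, set per campaign, cut at about 25% in these data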;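 further: 0% = DMSO with enzyme and 100% = buffer with substrate but no TDP2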
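Assay system: Recombinant human TDP2 | Quantity: 120 nM TDP2 per well | Incubation: 2 h at 37 °C | Signal: Epi absorbance | Evaluation: Percent inhibition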
UBC9 SUMO inh = inhibitors of in vitro SUMOylation cascade, primary screen, biochemical, HTRF, uHTS; HTRF SUMOylation assay, SAE1/SAE2 + UBC9; SUMO-conjugating enzyme UBC9 (Homo sapiens), P63279; hit rate 0.36% among 290,000; inhibition, % at 35 µM; in the data active means inhibition above about 50%, passing the limit was not always enough
Target sequence (P63279 whole entry, looked up): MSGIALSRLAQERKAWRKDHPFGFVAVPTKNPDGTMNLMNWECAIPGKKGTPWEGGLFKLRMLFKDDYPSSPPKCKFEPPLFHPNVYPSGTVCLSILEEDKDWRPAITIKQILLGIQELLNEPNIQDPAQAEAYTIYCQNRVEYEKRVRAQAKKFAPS
PAD4 FP inh = human PAD4 inhibitors, primary screen, biochemical, fluorescence polarization, 1536-well format | recombinant PAD4, RCA probe fluorescence polarization | inhibition, % at 6.36 µM | hit rate 0.41% among 330,000;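 active means percent inhibition above a cutoff equal to the mean of all tested compounds plus 3 SD, cut at about 15% in these data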;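 further: 0% = PAD4 with RCA probe and DMSO and 100% = probe without PAD4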
GASC-1 inh = inhibitors of GASC-1 histone demethylase, primary screen, biochemical, fluorescence, DELFIA europium. Lysine-specific demethylase 4C (Homo sapiens), Q9H3R0. GST-JMJD2C(1-420) H3K9me3 demethylation. inhibition, % at 2.35 µM. hit rate 0.069% among 330,000. AID 2099, 2009;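 active means more than half of a compound's replicate wells show inhibition beyond 50%, single wells judged on their own value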;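 further: signal counts dimethyl H3K9 product captured on neutravidin plate; 0% = median of DMSO wells and 100% = 0.3 times that DMSO median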
Target sequence (Q9H3R0 1-420 limits assumed): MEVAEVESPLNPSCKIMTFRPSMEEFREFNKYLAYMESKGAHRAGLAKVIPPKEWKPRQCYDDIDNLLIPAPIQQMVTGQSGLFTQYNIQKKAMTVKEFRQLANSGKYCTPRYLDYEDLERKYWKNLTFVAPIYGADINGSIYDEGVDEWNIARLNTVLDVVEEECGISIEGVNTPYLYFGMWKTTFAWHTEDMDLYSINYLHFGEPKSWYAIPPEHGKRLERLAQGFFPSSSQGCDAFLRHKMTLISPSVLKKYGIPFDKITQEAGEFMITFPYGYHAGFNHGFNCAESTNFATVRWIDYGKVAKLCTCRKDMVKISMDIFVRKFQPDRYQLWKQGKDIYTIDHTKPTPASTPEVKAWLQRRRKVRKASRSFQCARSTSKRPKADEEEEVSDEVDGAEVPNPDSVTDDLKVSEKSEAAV
Apaf-1 inh = inhibitors of human Apaf-1 apoptosome, primary screen, biochemical, DEVD-Rh110 fluorescence, uHTS; Apoptotic protease-activating factor 1 (Homo sapiens), O14727; reconstituted apoptosome caspase-3 activity; inhibition, % at 20 µM; hit rate 0.71% among 330,000; AID 489030, 2010; active means inhibition of at least 40% at 20 µM;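 further: plate controls were DMSO wells for no effect and DEVD-CHO caspase inhibitor wells for full effect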
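Material: reconstituted apoptosome with Apaf-1, cytochrome c, caspase-9, procaspase-3, dATP / Buffer or medium: pH 7.5 Hepes buffer with CHAPS, BSA, DTT / Also added: cytochrome c with DEVD-Rh110 / Schedule: compound with Apaf-1, dATP, procaspase-3 30 min, then 50 min reaction, room temperature / Technique: rhodamine 110 fluorescence at Ex 480/Em 540 nm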
PAD4 FP conf = human PAD4 inhibitors, confirmation, biochemical, fluorescence polarization | shares compounds with PAD4 FP inh | recombinant PAD4, RCA probe fluorescence polarization | inhibition, % at 6.36 µM | hit rate 28% among 1,200;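 active means mean inhibition across replicates above the hit cutoff set by the earlier primary screen, cut at about 15% in these data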;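 further: inhibitors block active-site labeling by the probe so polarization falls; 0% = PAD4 with probe and DMSO and 100% = probe without PAD4 enzyme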
Numbers without * were called inactive; x = no result given. Only some compounds are listed: those with a hit (about 1.6% of all), similar ones and a draw of the others.

SMILES	GSTO1 counter	TDP2 absorb	UBC9 SUMO inh	PAD4 FP inh	GASC-1 inh	Apaf-1 inh	PAD4 FP conf
O=C(COC(=O)c1cc(-c2cccc3ccccc23)nc2ccccc12)NC1CCS(=O)(=O)C1 (stereo not drawn)	10	-3	15	65*	7	16	24*
O=C1CC(Nc2ccc(N3CCOCC3)cc2)C(=O)N1c1ccccc1F (stereo not drawn)	5	10	-1	16*	-6	1	9
CCOC(=O)[C@@]12CN(C(=O)OC(C)(C)C)CC=C1N(Cc1ccc(OC)cc1)C(=O)[C@H]2CC(=O)N1CCCCC1	x	8	x	x	x	x	x
O=S1(=O)CC2c3ccc(F)cc3CN2CN1CCc1ccccc1 (stereo not drawn)	x	0	x	x	x	x	x
COCCn1c(C)c(C)c(S(=O)(=O)c2ccccc2)c1N	13	-5	14	28*	-1	13	-3
CC(OC(=O)c1nc(Cl)ccc1Cl)C(=O)NC1CCCCC1C (stereo not drawn)	x	1	x	25*	6	-9	4
CCCC(=O)N(Cc1cc(=O)[nH]c2ccccc12)c1cccc(C)c1	-5	5	4	22*	-5	19	49*
COc1ccc(NC(=O)C(c2cc3c(cc2[N+](=O)[O-])OCO3)N(C)C)cc1 (stereo not drawn)	7	4	5	31*	17	3	5
CCOC(=O)c1cc(S(=O)(=O)Nc2ccc(OC)cc2OC)cn1C	-5	17	21	31*	0	14	-3
COc1ccc(C(=O)c2no[n+]([O-])c2C(=O)c2ccc(OC)cc2)cc1	32	-2	-13	-8	6	15	x
COC(=O)C1CN(Cc2cn(CCOC(C)=O)nn2)CCS(=O)(=O)N1Cc1ccc(OC)cc1 (stereo not drawn)	x	-5	x	x	x	x	x
Fc1ccc(-c2n[nH]c(=S)n2N=Cc2ccc(OCc3ccccc3)cc2)cc1	x	-3	x	x	x	x	x
CCn1c(-c2cc(Br)cc(OC)c2O)nc2cc(S(=O)(=O)N(C)C)ccc21	-10	4	6	18*	-9	13	22*
OC(CNCc1ccccc1)Cn1ccc2ccccc21 (stereo not drawn)	3	-3	1	1	-3	-8	x
COc1ccc(CCN2C(=O)CC(Nc3ccc(N4CCOCC4)cc3)C2=O)cc1OC (stereo not drawn)	4	11	-14	20*	21	6	19*
CCCC(=O)N(Cc1cc(=O)[nH]c2ccccc12)c1ccccc1C	-3	3	8	15*	7	8	17*
CCOC(=O)c1c(N2C(=O)CC(Sc3ccccc3C(=O)O)C2=O)sc(C)c1C (stereo not drawn)	4	-8	-8	17*	0	-17	15
O=C(Nc1ccccc1)c1ccc(CN2CCc3ccccc3C2)cc1	-7	2	9	-3	13	7	x
CC(C)OC(=O)c1sc2nc(-c3ccccc3)ccc2c1N	2	4	18	-1	3	3	x
Cc1ccc(C2=NN=C(NC(=O)CSc3nc(C)cc(C)n3)SC2)cc1	2	-1	-95	71*	3	8	68*
O=[N+]([O-])c1cccc(C2CC(c3ccccc3)=NN2c2ccccc2)c1 (stereo not drawn)	7	-6	8	6	1	0	x
CCN(CC)C(=O)c1sc(NC(=O)Cc2cccs2)c(C#N)c1C	3	-4	13	-1	5	-5	x
NC1=C(Cl)C(=O)c2ccccc2C1=O	x	19	x	x	x	x	x
CCn1c(SCC(=O)Nc2ccc(C(N)=O)cc2)nc2sc(C)c(C)c2c1=O	x	0	x	x	x	x	x
COc1cc(OC)c(OC)cc1/C=N/NC(=O)c1ccc2nc[nH]c2c1	-10	-8	12	16*	1	-24	1
SMILES	GSTO1 counter	TDP2 absorb	UBC9 SUMO inh	PAD4 FP inh	GASC-1 inh	Apaf-1 inh	PAD4 FP conf
C[C@H]1[C@H](N)CC[C@@]23CCCN2C(=O)CCC[C@@H]13	x	2	x	x	x	x	x
C=CCn1c(NC)cc(=O)n(C)c1=O	7	-4	2	20*	2	-3	6
CC(=O)Nc1ccc(S(=O)(=O)Nc2cccc(C(=O)Nc3ccccc3C(=O)O)c2)cc1	-34	1	-2	18*	3	6	3
CC(=O)N(Cc1cc(=O)[nH]c2ccccc12)c1cccc(C)c1	3	-11	5	53*	5	9	44*
CN(C)CCN(C(=O)c1ccc2c(c1)OCCO2)c1nc2cc3c(cc2s1)OCO3	2	-1	20	-2	-5	4	x
COc1ccc(CN(C)C(=O)C2CSC3(C)CCC(=O)N23)cc1 (stereo not drawn)	4	20	x	1	14	19	x
CCc1ccc(CNc2ccc(N3CCN(C(C)=O)CC3)cc2)cc1	29	12	-1	29*	-13	17	2
CC(=O)CC[C@H]1CC[C@]2(CCCN(C(=O)c3ccco3)C2)O1	x	5	x	x	x	x	x
O=C1CCC[C@H]2C[C@H](NCc3cccnc3)CC[C@]23CCCN13	x	-3	x	x	x	x	x
COc1cccc(NC(=O)NC2CCCCN(Cc3ccc(C)cc3)C2=O)c1 (stereo not drawn)	x	-9	x	x	x	x	x
COC(=O)c1cccc(NC(=O)CSc2nc(O)c(-c3ccccc3)c(=O)[nH]2)c1	8	1	4	18*	10	10	20*
O=C(NC1CCCCN(Cc2cccc(F)c2)C1=O)c1cccc(F)c1 (stereo not drawn)	x	1	x	x	x	x	x
O=C(NCCCN1CCOCC1)c1ccc(Cl)cc1Cl	2	-3	-14	15*	0	4	1
CCN(C(=O)COC(=O)c1cc(-c2cccc3ccccc23)nc2ccccc12)C1CCS(=O)(=O)C1 (stereo not drawn)	8	3	-14	24*	33	19	12
COc1cc(OC)c2c(-c3ccccc3)cc(=O)oc2c1C(CCN1CCCC(C)C1)c1ccc(N(C)C)cc1 (stereo not drawn)	8	-1	1	2	-21	23	x
CC(=O)Nc1c(O)c2ccccc2[nH]c1=O	9	-2	13	-2	-18	-8	x
c1ccc(Cn2nnc3c(NCCN4CCOCC4)ncnc32)cc1	-1	-14	-4	-2	-3	-4	x
Cc1ccc2sc(C)[n+](CCCS(=O)(=O)[O-])c2c1	2	0	13	17*	0	9	-2
C(=Nc1ccc(N2CCOCC2)cc1)c1c[nH]c2ccccc12	16	15	16	17*	3	-3	-4
N=C1/C(=C\c2ccc(-c3cc(Cl)cc(Cl)c3)o2)C(=O)N=C2SC=C(c3ccccc3)N12	-10	-5	38	-16	-9	3	x
COC(=O)C1CN(Cc2cn(CCOC(C)=O)nn2)CCS(=O)(=O)N1Cc1ccc(F)cc1 (stereo not drawn)	x	0	x	x	x	x	x

Source: PubChem
